Columns and labels:
[1] = tested on: Plasmodium berghei; test: Antimalarial activity against Plasmodium berghei infected in Swiss Webster mouse assessed as mouse survival rate at 200 mg/kg administered once daily via oral gavage for 4 consecutive days beginning 1 hr after infection measured on day 11 post infection relative to control; type: functional
Summary of the method: (§1)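 P. berghei-infected erythrocytes taken from a previously infected mouse were injected intraperitoneally. Oral dosing, once daily for 4 consecutive days, began 1 h after infection, in polyethylene glycol 300/propylene glycol/water (55/25/20 by weight). Chloroquine at 30 mg/kg was the positive control, with a vehicle-only group. Percent survival was recorded daily from day 4 to day 20.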

[2] = tested on: Plasmodium berghei; test: Antimalarial activity against Plasmodium berghei infected in Swiss Webster mouse assessed as mouse survival rate at 3 mg/kg administered once daily via oral gavage for 4 consecutive days beginning 1 hr after infection measured on day 4 post infection relative to control; type: functional; summary of the method: as §1
[3] = tested on: Plasmodium berghei; test: Antimalarial activity against Plasmodium berghei infected in Swiss Webster mouse assessed as mouse survival rate at 200 mg/kg administered once daily via oral gavage for 4 consecutive days beginning 1 hr after infection measured on day 10 post infection relative to control; type: functional; summary of the method: as §1
[4] = tested on: Plasmodium falciparum; test: Antimalarial activity against chloroquine-sensitive Plasmodium falciparum 3D7 infected in human erythrocytes assessed as reduction in [3H]-hypoxanthine incorporation preincubated for 24 hrs followed by [3H]-hypoxanthine addition measured after 24 hrs by scintillation counting method; type: functional, cell-based
Summary of the method: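 P. falciparum 3D7 cultures were exposed to the compound for 48 h, with atovaquone as the reference control. IC50 was taken from three replicates.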

[5] = tested on: Plasmodium berghei; test: Antimalarial activity against Plasmodium berghei infected in Swiss Webster mouse assessed as mouse survival rate at 11 mg/kg administered once daily via oral gavage for 4 consecutive days beginning 1 hr after infection measured on day 6 post infection relative to control; type: functional; summary of the method: as §1
[6] = tested on: Plasmodium berghei; test: Antimalarial activity against Plasmodium berghei infected in Swiss Webster mouse assessed as mouse survival rate at 100 mg/kg administered once daily via oral gavage for 4 consecutive days beginning 1 hr after infection measured on day 5 post infection relative to control; type: functional
Summary of the method: (§2)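 Mice given an intraperitoneal injection of P. berghei-infected erythrocytes taken from a previously infected animal. Oral dosing once daily for 4 consecutive days, starting 1 h after infection. Vehicle: polyethylene glycol 300/propylene glycol/water (weight ratio 55/25/20). Percent survival recorded daily from day 4 to day 20. Chloroquine 30 mg/kg and vehicle-only groups served as controls.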

[7] = tested on: Plasmodium berghei; test: Antimalarial activity against Plasmodium berghei infected in Swiss Webster mouse assessed as mouse survival rate administered once daily via oral gavage for 4 consecutive days beginning 1 hr after infection measured on day 4 post infection; type: functional; summary of the method: as §2
[8] = tested on: Plasmodium berghei; test: Antimalarial activity against Plasmodium berghei infected in Swiss Webster mouse assessed as mouse survival rate at 1 mg/kg administered once daily via oral gavage for 4 consecutive days beginning 1 hr after infection measured on day 7 post infection relative to control; type: functional; summary of the method: as §2
[9] = tested on: Plasmodium berghei; test: Antimalarial activity against Plasmodium berghei infected in Swiss Webster mouse assessed as mouse survival rate at 100 mg/kg administered once daily via oral gavage for 4 consecutive days beginning 1 hr after infection measured on day 7 post infection relative to control; type: functional; summary of the method: as §2
[10] = tested on: Plasmodium berghei; test: Antimalarial activity against Plasmodium berghei infected in Swiss Webster mouse assessed as mouse survival rate at 200 mg/kg administered once daily via oral gavage for 4 consecutive days beginning 1 hr after infection measured on day 4 post infection relative to control; type: functional; summary of the method: as §1
[11] = tested on: Plasmodium berghei; test: Antimalarial activity against Plasmodium berghei infected in Swiss Webster mouse assessed as mouse survival rate at 100 mg/kg administered once daily via oral gavage for 4 consecutive days beginning 1 hr after infection measured on day 4 post infection relative to control; type: functional; summary of the method: as §2
[12] = tested on: Plasmodium berghei; test: Antimalarial activity against Plasmodium berghei infected in Swiss Webster mouse assessed as mouse survival rate at 33 mg/kg administered once daily via oral gavage for 4 consecutive days beginning 1 hr after infection measured on day 7 post infection relative to control; type: functional; summary of the method: as §1
[13] = tested on: Plasmodium berghei; test: Antimalarial activity against Plasmodium berghei infected in Swiss Webster mouse assessed as mouse survival rate at 33 mg/kg administered once daily via oral gavage for 4 consecutive days beginning 1 hr after infection measured on day 5 post infection relative to control; type: functional; summary of the method: as §1
[14] = tested on: Plasmodium falciparum; test: Antimalarial activity against chloroquine-resistant Plasmodium falciparum W2 infected in human erythrocytes after 48 hrs by YOYO-1 dye based flow cytometric analysis; type: functional, cell-based; conditions: W2, 48 h
Summary of the method: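 P. falciparum W2 cultures were exposed to the compound for 48 h, with artemisinin and chloroquine as reference controls. IC50 was taken from two independent replicates.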

[15] = tested on: Plasmodium berghei; test: Antimalarial activity against Plasmodium berghei infected in Swiss Webster mouse assessed as mouse survival rate at 1 mg/kg administered once daily via oral gavage for 4 consecutive days beginning 1 hr after infection measured on day 4 post infection relative to control; type: functional; summary of the method: as §2
[16] = tested on: Plasmodium berghei; test: Antimalarial activity against Plasmodium berghei infected in Swiss Webster mouse assessed as mouse survival rate at 33 mg/kg administered once daily via oral gavage for 4 consecutive days beginning 1 hr after infection measured on day 6 post infection relative to control; type: functional; summary of the method: as §1
[17] = tested on: Plasmodium berghei; test: Antimalarial activity against Plasmodium berghei infected in Swiss Webster mouse assessed as mouse survival rate at 3 mg/kg administered once daily via oral gavage for 4 consecutive days beginning 1 hr after infection measured on day 5 post infection relative to control; type: functional; summary of the method: as §1
[18] = tested on: Plasmodium berghei; test: Antimalarial activity against Plasmodium berghei infected in Swiss Webster mouse assessed as mouse survival rate at 100 mg/kg administered once daily via oral gavage for 4 consecutive days beginning 1 hr after infection measured on day 6 post infection relative to control; type: functional; summary of the method: as §2
[19] = tested on: Plasmodium berghei; test: Antimalarial activity against Plasmodium berghei infected in Swiss Webster mouse assessed as mouse survival rate at 3.7 mg/kg administered once daily via oral gavage for 4 consecutive days beginning 1 hr after infection measured on day 5 post infection relative to control; type: functional; summary of the method: as §1
[20] = tested on: Plasmodium berghei; test: Antimalarial activity against Plasmodium berghei infected in Swiss Webster mouse assessed as mouse survival rate at 3 mg/kg administered once daily via oral gavage for 4 consecutive days beginning 1 hr after infection measured on day 6 post infection relative to control; type: functional; summary of the method: as §1
[21] = tested on: Plasmodium berghei; test: Antimalarial activity against Plasmodium berghei infected in Swiss Webster mouse assessed as mouse survival rate at 200 mg/kg administered once daily via oral gavage for 4 consecutive days beginning 1 hr after infection measured on day 8 post infection relative to control; type: functional; summary of the method: as §1
[22] = tested on: Plasmodium berghei; test: Antimalarial activity against Plasmodium berghei infected in Swiss Webster mouse assessed as mouse survival rate at 200 mg/kg administered once daily via oral gavage for 4 consecutive days beginning 1 hr after infection measured on day 9 post infection relative to control; type: functional; summary of the method: as §1
[23] = tested on: Plasmodium berghei; test: Antimalarial activity against Plasmodium berghei infected in Swiss Webster mouse assessed as mouse survival rate at 33 mg/kg administered once daily via oral gavage for 4 consecutive days beginning 1 hr after infection measured on day 4 post infection relative to control; type: functional; summary of the method: as §1
[24] = tested on: Plasmodium berghei; test: Antimalarial activity against Plasmodium berghei infected in Swiss Webster mouse assessed as mouse survival rate at 11 mg/kg administered once daily via oral gavage for 4 consecutive days beginning 1 hr after infection measured on day 7 post infection relative to control; type: functional; summary of the method: as §1
[25] = tested on: Plasmodium berghei; test: Antimalarial activity against Plasmodium berghei infected in Swiss Webster mouse assessed as mouse survival rate at 11 mg/kg administered once daily via oral gavage for 4 consecutive days beginning 1 hr after infection measured on day 4 post infection relative to control; type: functional; summary of the method: as §1
[26] = tested on: Plasmodium berghei; test: Antimalarial activity against Plasmodium berghei infected in Swiss Webster mouse assessed as mouse survival rate at 3 mg/kg administered once daily via oral gavage for 4 consecutive days beginning 1 hr after infection measured on day 7 post infection relative to control; type: functional; summary of the method: as §1
[27] = tested on: Plasmodium berghei; test: Antimalarial activity against Plasmodium berghei infected in Swiss Webster mouse assessed as mouse survival rate at 200 mg/kg administered once daily via oral gavage for 4 consecutive days beginning 1 hr after infection measured on day 7 post infection relative to control; type: functional; summary of the method: as §1
[28] = tested on: Plasmodium berghei; test: Antimalarial activity against Plasmodium berghei infected in Swiss Webster mouse assessed as mouse survival rate at 200 mg/kg administered once daily via oral gavage for 4 consecutive days beginning 1 hr after infection measured on day 5 post infection relative to control; type: functional; summary of the method: as §1
[29] = tested on: Plasmodium berghei; test: Antimalarial activity against Plasmodium berghei infected in Swiss Webster mouse assessed as mouse survival rate at 200 mg/kg administered once daily via oral gavage for 4 consecutive days beginning 1 hr after infection measured on day 6 post infection relative to control; type: functional; summary of the method: as §1
[30] = tested on: Plasmodium berghei; test: Antimalarial activity against Plasmodium berghei infected in Swiss Webster mouse assessed as mouse survival rate at 1 mg/kg administered once daily via oral gavage for 4 consecutive days beginning 1 hr after infection measured on day 5 post infection relative to control; type: functional; summary of the method: as §2
[31] = tested on: Plasmodium berghei; test: Antimalarial activity against Plasmodium berghei infected in Swiss Webster mouse assessed as mouse survival rate at 100 mg/kg administered once daily via oral gavage for 4 consecutive days beginning 1 hr after infection measured on day 8 post infection relative to control; type: functional; summary of the method: as §2
[32] = tested on: Plasmodium berghei; test: Antimalarial activity against Plasmodium berghei infected in Swiss Webster mouse assessed as mouse survival rate at 1 mg/kg administered once daily via oral gavage for 4 consecutive days beginning 1 hr after infection measured on day 6 post infection relative to control; type: functional; summary of the method: as §2
[33] = tested on: Plasmodium berghei; test: Antimalarial activity against Plasmodium berghei infected in Swiss Webster mouse assessed as mouse survival rate at 100 mg/kg administered once daily via oral gavage for 4 consecutive days beginning 1 hr after infection measured on day 9 post infection relative to control; type: functional; summary of the method: as §2

CC[C@H](CO)NC(=O)c1cnc(Oc2ccc3c(c2C)B(O)OC3)cn1
survival at 200 mg/kg [1]: 0% | survival at 3 mg/kg [2]: 100% | survival at 200 mg/kg [3]: 20% | IC50 [4]: 403 nM | survival at 11 mg/kg [5]: 100% | survival at 100 mg/kg [6]: 100% | ED90 [7]: 43.3 mg/kg | survival at 1 mg/kg [8]: 0% | survival at 100 mg/kg [9]: 100% | survival at 200 mg/kg [10]: 100% | survival at 100 mg/kg [11]: 100% | survival at 33 mg/kg [12]: 0% | survival at 33 mg/kg [13]: 100% | IC50 [14]: 136 nM | survival at 1 mg/kg [15]: 100% | survival at 33 mg/kg [16]: 100% | survival at 3 mg/kg [17]: 100% | survival at 100 mg/kg [18]: 100% | survival at 3.7 mg/kg [19]: 100% | survival at 3 mg/kg [20]: 100% | survival at 200 mg/kg [21]: 100% | survival at 200 mg/kg [22]: 60% | survival at 33 mg/kg [23]: 100% | survival at 11 mg/kg [24]: 0% | survival at 11 mg/kg [25]: 100% | survival at 3 mg/kg [26]: 0% | survival at 200 mg/kg [27]: 100% | survival at 200 mg/kg [28]: 100% | survival at 200 mg/kg [29]: 100% | survival at 1 mg/kg [30]: 100% | survival at 100 mg/kg [31]: 80% | survival at 1 mg/kg [32]: 100% | survival at 100 mg/kg [33]: 0%

From ChEMBL document CHEMBL4038305, “Benzoxaborole Antimalarial Agents. Part 5. Lead Optimization of Novel Amide Pyrazinyloxy Benzoxaboroles and Identification of a Preclinical Candidate” (J Med Chem, 2017)
